Measurements from ChEMBL document CHEMBL4190362, “Synthesis, biological evaluation and quantitative structure-active relationships of 1,3-thiazolidin-4-one derivatives. A promising chemical scaffold endowed with high antifungal potency and low cytotoxicity” (Eur J Med Chem, 2017).

Legend:
Type in all cases: functional
[1] = tested on: Pichia kudriavzevii; experiment: Antifungal activity against Candida krusei clinical isolates assessed as inhibition of microbial growth incubated for 24 hrs by broth microdilution method
Summary of the method: (§1)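 Twenty-two clinical Candida isolates (8 C. albicans, 4 C. glabrata, 3 C. tropicalis, 3 C. krusei, 2 C. parapsilosis, 2 C. sake) were identified by colony morphology and biochemistry and subcultured at 35 °C for purity. Compounds were dissolved in DMSO and tested by broth microdilution in Sabouraud dextrose broth per NCCLS/CLSI/EUCAST guidance. Values are geometric mean MIC per species (µg/mL).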

[2] = tested on: Candida parapsilosis; experiment: Antifungal activity against Candida parapsilosis clinical isolates assessed as inhibition of microbial growth incubated for 24 hrs by broth microdilution method; conditions: Lodderomyces parapsilosis; summary of the method: as §1
[3] = tested on: Nakaseomyces glabratus; experiment: Antifungal activity against Candida glabrata clinical isolates assessed as inhibition of microbial growth incubated for 24 hrs by broth microdilution method; summary of the method: as §1
[4] = tested on: Proteus mirabilis; experiment: Antibacterial activity against Proteus mirabilis assessed as inhibition of microbial growth incubated for 18 to 22 hrs by broth microdilution method
Summary of the method: (§2)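 Broth microdilution in Mueller-Hinton II broth following NCCLS recommendations; compounds dissolved in DMSO.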

[5] = tested on: Klebsiella oxytoca; experiment: Antibacterial activity against Klebsiella oxytoca assessed as inhibition of microbial growth incubated for 18 to 22 hrs by broth microdilution method; summary of the method: as §2
[6] = tested on: Staphylococcus warneri; experiment: Antibacterial activity against Staphylococcus warneri assessed as inhibition of microbial growth incubated for 18 to 22 hrs by broth microdilution method; summary of the method: as §2
[7] = tested on: Escherichia coli; experiment: Antibacterial activity against Escherichia coli assessed as inhibition of microbial growth incubated for 18 to 22 hrs by broth microdilution method; summary of the method: as §2
[8] = tested on: [Candida] sake; experiment: Antifungal activity against Candida sake clinical isolates assessed as inhibition of microbial growth incubated for 24 hrs by broth microdilution method; conditions: Fermentozyma sake; summary of the method: as §1
[9] = tested on: Candida tropicalis; experiment: Antifungal activity against Candida tropicalis clinical isolates assessed as inhibition of microbial growth incubated for 24 hrs by broth microdilution method; summary of the method: as §1
[10] = tested on: Enterococcus faecalis; experiment: Antibacterial activity against Streptococcus faecalis assessed as inhibition of microbial growth incubated for 18 to 22 hrs by broth microdilution method; summary of the method: as §2
[11] = tested on: Candida albicans; experiment: Antifungal activity against Candida albicans clinical isolates assessed as inhibition of microbial growth incubated for 24 hrs by broth microdilution method; summary of the method: as §1
[12] = tested on: Enterobacter; experiment: Antibacterial activity against Enterobacter spp. assessed as inhibition of microbial growth incubated for 18 to 22 hrs by broth microdilution method; summary of the method: as §2
[13] = tested on: Staphylococcus aureus; experiment: Antibacterial activity against Staphylococcus aureus assessed as inhibition of microbial growth incubated for 18 to 22 hrs by broth microdilution method; summary of the method: as §2

| SMILES | MIC [1] | MIC [2] | MIC [3] | MIC [4] | MIC [5] | MIC [6] | MIC [7] | MIC [8] | MIC [9] | MIC [10] | MIC [11] | MIC [12] | MIC [13] |
| --- | --- | --- | --- | --- | --- | --- | --- | --- | --- | --- | --- | --- | --- |
| O=C1CS/C(=N/N=C\c2cccc([N+](=O)[O-])c2)N1Cc1ccccc1 | 2 µg/mL | 2 µg/mL | 2 µg/mL | ≥ 256 µg/mL | ≥ 256 µg/mL | ≥ 256 µg/mL | ≥ 256 µg/mL | 8 µg/mL | 2 µg/mL | ≥ 256 µg/mL | 2 µg/mL | ≥ 256 µg/mL | ≥ 256 µg/mL |
| C/C(=N/N=C1/SCC(=O)N1Cc1ccccc1)C1CCCCC1 | 8 µg/mL | 8 µg/mL | 8 µg/mL | ≥ 256 µg/mL | ≥ 256 µg/mL | ≥ 256 µg/mL | ≥ 256 µg/mL | 8 µg/mL | 8 µg/mL | ≥ 256 µg/mL | 8 µg/mL | ≥ 256 µg/mL | ≥ 256 µg/mL |
| CCCCCC/C(C)=N\N=C1\SCC(=O)N1Cc1ccccc1 | 16 µg/mL | 16 µg/mL | 8 µg/mL | ≥ 256 µg/mL | ≥ 256 µg/mL | ≥ 256 µg/mL | ≥ 256 µg/mL | 16 µg/mL | 16 µg/mL | ≥ 256 µg/mL | 8 µg/mL | ≥ 256 µg/mL | ≥ 256 µg/mL |
| C/C(=N/N=C1/SCC(=O)N1Cc1ccccc1)c1ccc([N+](=O)[O-])cc1 | 4 µg/mL | 4 µg/mL | 4 µg/mL | ≥ 256 µg/mL | ≥ 256 µg/mL | ≥ 256 µg/mL | ≥ 256 µg/mL | 8 µg/mL | 8 µg/mL | ≥ 256 µg/mL | 8 µg/mL | ≥ 256 µg/mL | ≥ 256 µg/mL |
| O=C1CS/C(=N/N=C2CCCC2)N1Cc1ccccc1 | 16 µg/mL | 16 µg/mL | 8 µg/mL | ≥ 256 µg/mL | ≥ 256 µg/mL | ≥ 256 µg/mL | ≥ 256 µg/mL | 16 µg/mL | 16 µg/mL | ≥ 256 µg/mL | 8 µg/mL | ≥ 256 µg/mL | ≥ 256 µg/mL |
| O=C1CS/C(=N/N=C\c2ccc3c(c2)OCO3)N1Cc1ccccc1 | 8 µg/mL | 8 µg/mL | 8 µg/mL | ≥ 256 µg/mL | ≥ 256 µg/mL | ≥ 256 µg/mL | ≥ 256 µg/mL | 8 µg/mL | 8 µg/mL | ≥ 256 µg/mL | 8 µg/mL | ≥ 256 µg/mL | ≥ 256 µg/mL |
| CC1CCCC/C1=N/N=C1/SCC(=O)N1Cc1ccccc1 (stereo not drawn) | 16 µg/mL | 4 µg/mL | 2 µg/mL | ≥ 256 µg/mL | ≥ 256 µg/mL | ≥ 256 µg/mL | ≥ 256 µg/mL | 16 µg/mL | 32 µg/mL | ≥ 256 µg/mL | 16 µg/mL | ≥ 256 µg/mL | ≥ 256 µg/mL |
| O=C1CS/C(=N/N=C\c2cccs2)N1Cc1ccccc1 | 32 µg/mL | 32 µg/mL | 8 µg/mL | ≥ 256 µg/mL | ≥ 256 µg/mL | ≥ 256 µg/mL | ≥ 256 µg/mL | 32 µg/mL | 8 µg/mL | ≥ 256 µg/mL | 8 µg/mL | ≥ 256 µg/mL | ≥ 256 µg/mL |
| CCC(CC)=N/N=C1/SCC(=O)N1Cc1ccccc1 | 8 µg/mL | 8 µg/mL | 2 µg/mL | ≥ 256 µg/mL | ≥ 256 µg/mL | ≥ 256 µg/mL | ≥ 256 µg/mL | 8 µg/mL | 32 µg/mL | ≥ 256 µg/mL | 32 µg/mL | ≥ 256 µg/mL | ≥ 256 µg/mL |
| C/C(=N/N=C1/SCC(=O)N1Cc1ccccc1)c1ccsc1 | 128 µg/mL | 128 µg/mL | 4 µg/mL | ≥ 256 µg/mL | ≥ 256 µg/mL | ≥ 256 µg/mL | ≥ 256 µg/mL | 128 µg/mL | 128 µg/mL | ≥ 256 µg/mL | 256 µg/mL | ≥ 256 µg/mL | ≥ 256 µg/mL |
| CCCC/C(C)=N\N=C1\SCC(=O)N1Cc1ccccc1 | 2 µg/mL | 2 µg/mL | 2 µg/mL | ≥ 256 µg/mL | ≥ 256 µg/mL | ≥ 256 µg/mL | ≥ 256 µg/mL | 4 µg/mL | 2 µg/mL | ≥ 256 µg/mL | 2 µg/mL | ≥ 256 µg/mL | ≥ 256 µg/mL |
| C/C(=N/N=C1/SCC(=O)N1Cc1ccccc1)c1ccncc1 | 2 µg/mL | 32 µg/mL | 16 µg/mL | ≥ 256 µg/mL | ≥ 256 µg/mL | ≥ 256 µg/mL | ≥ 256 µg/mL | 32 µg/mL | 32 µg/mL | ≥ 256 µg/mL | 8 µg/mL | ≥ 256 µg/mL | ≥ 256 µg/mL |
| CCC/C(C)=N\N=C1\SCC(=O)N1Cc1ccccc1 | 16 µg/mL | 8 µg/mL | 2 µg/mL | ≥ 256 µg/mL | ≥ 256 µg/mL | ≥ 256 µg/mL | ≥ 256 µg/mL | 32 µg/mL | 8 µg/mL | ≥ 256 µg/mL | 8 µg/mL | ≥ 256 µg/mL | ≥ 256 µg/mL |
| C/C(=N/N=C1/SCC(=O)N1Cc1ccccc1)c1ccccc1[N+](=O)[O-] | 8 µg/mL | 2 µg/mL | 2 µg/mL | ≥ 256 µg/mL | ≥ 256 µg/mL | ≥ 256 µg/mL | ≥ 256 µg/mL | 4 µg/mL | 2 µg/mL | ≥ 256 µg/mL | 2 µg/mL | ≥ 256 µg/mL | ≥ 256 µg/mL |
| C/C(=N/N=C1/SCC(=O)N1Cc1ccccc1)c1ccco1 | 256 µg/mL | 256 µg/mL | 256 µg/mL | ≥ 256 µg/mL | ≥ 256 µg/mL | ≥ 256 µg/mL | ≥ 256 µg/mL | 256 µg/mL | 256 µg/mL | ≥ 256 µg/mL | 256 µg/mL | ≥ 256 µg/mL | ≥ 256 µg/mL |
| C/C(=N/N=C1/SCC(=O)N1Cc1ccccc1)c1cccc2ccccc12 | 16 µg/mL | 16 µg/mL | 4 µg/mL | ≥ 256 µg/mL | ≥ 256 µg/mL | ≥ 256 µg/mL | ≥ 256 µg/mL | 4 µg/mL | 32 µg/mL | ≥ 256 µg/mL | 4 µg/mL | ≥ 256 µg/mL | ≥ 256 µg/mL |
